Measurements taken from ChEMBL document CHEMBL1154716, “Synthesis of some new S-triazine based chalcones and their derivatives as potent antimicrobial agents” (2010).
Values after ≈ are worked out from the molar mass of the structure shown. Active and inactive are the calls of the source. The rule behind the calls is not given here.

How the values were obtained:
[1] = tested on: Escherichia coli; test: Antimicrobial activity against Escherichia coli at 1 umol/spot after 18 hrs by TLC-bioautographic method; type: functional
In short: (§1)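 TLC bioautography. Samples are spotted on silica gel TLC plates, then sprayed with bacteria (1.0 × 10^5 cfu/ml) in tryptic soy broth. Plates are incubated 18 h at 37 C and sprayed with 3% aqueous p-iodonitrotetrazolium violet. After a further 3 h, growth is stopped with 70% EtOH. White zones on a pink background are scored as inhibition-zone diameter with standard errors.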

[2] = tested on: Micrococcus flavus; test: Antimicrobial activity against Micrococcus flavus at 1 umol/disk after 24 hrs by disk diffusion assay; type: functional
In short: (§2)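 Disc diffusion on 4 mm filter discs. Bacteria are grown overnight in LB at 28 C, then adjusted in saline to 1.0 × 10^5 cfu/ml. The suspension is mixed into top agar over peptone agar plates. Plates are incubated 24 h at 28 C, and growth-inhibition zone diameter is measured. Streptomycin and ampicillin controls are applied from a 1 mg/ml stock. Tests are done in duplicate.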

[3] = tested on: Micrococcus flavus; test: Antimicrobial activity against Micrococcus flavus at 1 umol/spot after 18 hrs by TLC-bioautographic method; type: functional; in short: as §1
[4] = tested on: Staphylococcus aureus; test: Antimicrobial activity against Staphylococcus aureus at 10 ug/disk after 24 hrs by disk diffusion assay; type: functional; in short: as §2
[5] = tested on: Salmonella typhimurium; test: Antimicrobial activity against Salmonella Typhimurium at 1 umol/disk after 24 hrs by disk diffusion assay; type: functional, organism-based; conditions: Salmonella enterica subsp. enterica serovar Typhimurium; in short: as §2
[6] = tested on: Escherichia coli; test: Antimicrobial activity against Escherichia coli at 1 umol/disk after 24 hrs by disk diffusion assay; type: functional; in short: as §2
[7] = tested on: Staphylococcus aureus; test: Antimicrobial activity against Staphylococcus aureus after 24 hrs by microdilution technique; type: functional
In short: (§3)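 Broth microdilution in LB medium. Inoculum is 1.0 × 10^4 cfu per well, from a saline-adjusted suspension of 1.0 × 10^5 cfu/ml. Compounds are dissolved in DMSO. Incubated 24 h at 28 C. MIC is the lowest concentration with no visible growth under a binocular microscope. MBC is read by subculture into fresh broth for 72 h, with no growth taken as 99.5% kill. OD is read at 655 nm.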

[8] = tested on: Enterobacter cloacae; test: Antimicrobial activity against Enterobacter cloacae after 24 hrs by microdilution technique; type: functional; in short: as §3
[9] = tested on: Bacillus cereus; test: Antimicrobial activity against Bacillus cereus at 10 ug/disk after 24 hrs by disk diffusion assay; type: functional; in short: as §2
[10] = tested on: Listeria monocytogenes; test: Antimicrobial activity against Listeria monocytogenes after 24 hrs by microdilution technique; type: functional; in short: as §3
[11] = tested on: Escherichia coli; test: Antimicrobial activity against Escherichia coli at 10 ug/disk after 24 hrs by disk diffusion assay; type: functional; in short: as §2
[12] = tested on: Listeria monocytogenes; test: Antimicrobial activity against Listeria monocytogenes at 10 ug/disk after 24 hrs by disk diffusion assay; type: functional; in short: as §2
[13] = tested on: Pseudomonas aeruginosa; test: Antimicrobial activity against Pseudomonas aeruginosa at 1 umol/spot after 18 hrs by TLC-bioautographic method; type: functional; in short: as §1
[14] = tested on: Salmonella typhimurium; test: Antimicrobial activity against Salmonella Typhimurium after 24 hrs by microdilution technique; type: functional, Salmonella enterica subsp. enterica serovar Typhimurium; conditions: Salmonella enterica; in short: as §3
[15] = tested on: Pseudomonas aeruginosa; test: Antimicrobial activity against Pseudomonas aeruginosa at 1 umol/disk after 24 hrs by disk diffusion assay; type: functional; in short: as §2
[16] = tested on: Staphylococcus aureus; test: Antimicrobial activity against Staphylococcus aureus at 1 umol/spot after 18 hrs by TLC-bioautographic method; type: functional; in short: as §1
[17] = tested on: Listeria monocytogenes; test: Antimicrobial activity against Listeria monocytogenes at 1 umol/disk after 24 hrs by disk diffusion assay; type: functional; in short: as §2
[18] = tested on: Micrococcus flavus; test: Antimicrobial activity against Micrococcus flavus after 24 hrs by microdilution technique; type: functional; in short: as §3
[19] = tested on: Micrococcus flavus; test: Antimicrobial activity against Micrococcus flavus at 10 ug/disk after 24 hrs by disk diffusion assay; type: functional; in short: as §2
[20] = tested on: Bacillus cereus; test: Antimicrobial activity against Bacillus cereus after 24 hrs by microdilution technique; type: functional; in short: as §3
[21] = tested on: Escherichia coli; test: Antimicrobial activity against Escherichia coli after 24 hrs by microdilution technique; type: functional; in short: as §3
[22] = tested on: Bacillus cereus; test: Antimicrobial activity against Bacillus cereus at 1 umol/disk after 24 hrs by disk diffusion assay; type: functional; in short: as §2
[23] = tested on: Salmonella typhimurium; test: Antimicrobial activity against Salmonella Typhimurium at 1 umol/spot after 18 hrs by TLC-bioautographic method; type: functional, Salmonella enterica subsp. enterica serovar Typhimurium; in short: as §1
[24] = tested on: Staphylococcus aureus; test: Antimicrobial activity against Staphylococcus aureus at 1 umol/disk after 24 hrs by disk diffusion assay; type: functional; design: unit not given here; in short: as §2
[25] = tested on: Enterobacter cloacae; test: Antimicrobial activity against Enterobacter cloacae at 10 ug/disk after 24 hrs by disk diffusion assay; type: functional; in short: as §2
[26] = tested on: Enterobacter cloacae; test: Antimicrobial activity against Enterobacter cloacae at 1 umol/disk after 24 hrs by disk diffusion assay; type: functional; in short: as §2
[27] = tested on: Salmonella typhimurium; test: Antimicrobial activity against Salmonella Typhimurium at 10 ug/disk after 24 hrs by disk diffusion assay; type: functional, organism-based; conditions: Salmonella enterica subsp. enterica serovar Typhimurium; in short: as §2
[28] = tested on: Listeria monocytogenes; test: Antimicrobial activity against Listeria monocytogenes at 1 umol/spot after 18 hrs by TLC-bioautographic method; type: functional; in short: as §1
[29] = tested on: Bacillus cereus; test: Antimicrobial activity against Bacillus cereus at 1 umol/spot after 18 hrs by TLC-bioautographic method; type: functional; in short: as §1
[30] = tested on: Pseudomonas aeruginosa; test: Antimicrobial activity against Pseudomonas aeruginosa at 10 ug/disk after 24 hrs by disk diffusion assay; type: functional; in short: as §2
[31] = tested on: Enterobacter cloacae; test: Antimicrobial activity against Enterobacter cloacae at 1 umol/spot after 18 hrs by TLC-bioautographic method; type: functional; in short: as §1
[32] = tested on: Pseudomonas aeruginosa; test: Antimicrobial activity against Pseudomonas aeruginosa after 24 hrs by microdilution technique; type: functional; in short: as §3

Row | Compound | inhibition zone (IZ) [1] | inhibition zone (IZ) [2] | inhibition zone (IZ) [3] | inhibition zone (IZ) [5] | inhibition zone (IZ) [6] | MBC [7] | MIC [7] | MBC [8] | MIC [8] | inhibition zone (IZ) [9] | MBC [10] | MIC [10] | inhibition zone (IZ) [11] | inhibition zone (IZ) [12] | inhibition zone (IZ) [13] | MBC [14] | MIC [14] | inhibition zone (IZ) [15] | inhibition zone (IZ) [16] | inhibition zone (IZ) [17] | further results
1 | N#Cc1c(-c2ccco2)cc(-c2ccc(Nc3nc(Nc4ccccc4)nc(Nc4ccccc4)n3)cc2)nc1N | inactive | inactive | inactive | inactive | inactive | 372 µM (≈ 200 µg/mL) | 186 µM (≈ 100 µg/mL) | 372 µM (≈ 200 µg/mL) | 186 µM (≈ 100 µg/mL) | inactive | 744 µM (≈ 400 µg/mL) | 372 µM (≈ 200 µg/mL) | inactive | inactive | inactive | 372 µM (≈ 200 µg/mL) | 186 µM (≈ 100 µg/mL) | inactive | inactive | inactive | zone of inhibition at 10 µg/disc ([4]; read-out: IZ): 6 mm; MBC [18]: 186 µM (≈ 100 µg/mL); MIC [18]: 93 µM (≈ 50 µg/mL); inhibition zone (IZ) [19]: inactive; MBC [20]: 186 µM (≈ 100 µg/mL); MIC [20]: 93 µM (≈ 50 µg/mL); MBC [21]: 186 µM (≈ 100 µg/mL); MIC [21]: 93 µM (≈ 50 µg/mL); inhibition zone (IZ) [22]: inactive; inhibition zone (IZ) [23]: 0.07 millimeter; inhibition zone (IZ) [24]: 0.03; inhibition zone (IZ) [25]: inactive; inhibition zone (IZ) [26]: inactive; inhibition zone (IZ) [27]: inactive; inhibition zone (IZ) [28]: 0.08 millimeter; inhibition zone (IZ) [29]: inactive; inhibition zone (IZ) [30]: inactive; inhibition zone (IZ) [31]: 0.09 millimeter; MBC [32]: 744 µM (≈ 400 µg/mL); MIC [32]: 372 µM (≈ 200 µg/mL)
2 | COc1ccccc1C1CC(c2ccc(Nc3nc(Nc4ccccc4)nc(Nc4ccccc4)n3)cc2)=NN1C(C)=O (stereo not given) | inactive | inactive | inactive | inactive | inactive | 700 µM (≈ 399 µg/mL) | 350 µM (≈ 200 µg/mL) | 350 µM (≈ 200 µg/mL) | 175 µM (≈ 99.9 µg/mL) | inactive | 700 µM (≈ 399 µg/mL) | 700 µM (≈ 399 µg/mL) | inactive | inactive | inactive | 700 µM (≈ 399 µg/mL) | 350 µM (≈ 200 µg/mL) | inactive | inactive | inactive | inhibition zone (IZ) [4]: inactive; MBC [18]: 350 µM (≈ 200 µg/mL); MIC [18]: 175 µM (≈ 99.9 µg/mL); inhibition zone (IZ) [19]: inactive; MBC [20]: 350 µM (≈ 200 µg/mL); MIC [20]: 175 µM (≈ 99.9 µg/mL); MBC [21]: 700 µM (≈ 399 µg/mL); MIC [21]: 350 µM (≈ 200 µg/mL); inhibition zone (IZ) [22]: inactive; inhibition zone (IZ) ([23]; Salmonella enterica subsp. enterica serovar Typhimurium): inactive; inhibition zone (IZ) [24]: inactive; inhibition zone (IZ) [25]: inactive; inhibition zone (IZ) [26]: inactive; inhibition zone (IZ) [27]: inactive; inhibition zone (IZ) [28]: 0.08 millimeter; inhibition zone (IZ) [29]: inactive; inhibition zone (IZ) [30]: inactive; inhibition zone (IZ) [31]: 0.08 millimeter; MBC [32]: 700 µM (≈ 399 µg/mL); MIC [32]: 350 µM (≈ 200 µg/mL)
